From ChEMBL document CHEMBL3232847, “Discovery of 6-phenylpyrimido[4,5-b][1,4]oxazines as potent and selective acyl CoA:diacylglycerol acyltransferase 1 (DGAT1) inhibitors with in vivo efficacy in rodents” (J Med Chem, 2014)

Key:
[1] = biological target: T1, Diacylglycerol O-acyltransferase 1 (Homo sapiens, UniProt O75907); test: Inhibition of human liver flag-tagged DGAT1 expressed in baculovirus infected insect cells after 2 hrs by SPA
T1 sequence (O75907 whole entry): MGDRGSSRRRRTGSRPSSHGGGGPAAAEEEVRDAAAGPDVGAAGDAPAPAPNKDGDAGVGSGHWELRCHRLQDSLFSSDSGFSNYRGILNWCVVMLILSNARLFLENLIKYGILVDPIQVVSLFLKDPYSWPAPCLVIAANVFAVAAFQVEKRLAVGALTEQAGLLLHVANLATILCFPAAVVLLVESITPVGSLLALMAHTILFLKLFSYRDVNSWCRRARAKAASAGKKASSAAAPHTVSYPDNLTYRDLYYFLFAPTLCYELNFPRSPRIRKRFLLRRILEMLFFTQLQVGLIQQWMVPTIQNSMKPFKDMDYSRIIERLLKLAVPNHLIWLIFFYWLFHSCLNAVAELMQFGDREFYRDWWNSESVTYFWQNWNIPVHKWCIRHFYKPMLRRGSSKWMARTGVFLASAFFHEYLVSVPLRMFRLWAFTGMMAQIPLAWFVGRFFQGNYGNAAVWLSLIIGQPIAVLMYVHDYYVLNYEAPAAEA

[2] = Clearance in Sprague-Dawley rat at 1 mg/kg, iv; format: ADME, organism-based; parameters: dose 1 mg/kg, route intravenous; conditions: in vivo
Rattus norvegicus [3] = test: Toxicity in Sprague-Dawley rat assessed as elevation of plasma AST level at 50 mg/kg, iv administered as single dose; format: organism-based; parameters: dose 50 mg/kg, route intravenous; conditions: in vivo
Rattus norvegicus [4] = test: Toxicity in Sprague-Dawley rat assessed as elevation of plasma ALT level at 50 mg/kg, iv administered as single dose; format: organism-based; parameters: dose 50 mg/kg, route intravenous; conditions: in vivo
[5] = system: CHL (Chinese hamster lung cells); test: Toxicity in CHL cells assessed as chromosomal aberration
Rattus norvegicus [6] = test: Toxicity in Sprague-Dawley rat assessed as sebaceous gland atrophy at 100 to 500 mg/kg, po by 28-day multiple-dose toxicity study; format: organism-based; parameters: dose 100-500 mg/kg, route oral; conditions: in vivo
Method in brief: (§1)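 Sprague−Dawley rats were dosed po at 100 and 500 mg kg−1 day−1 for 28 days. Clinical pathology was assessed for treatment-related changes, including sebaceous gland atrophy.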

Salmonella typhimurium = test: Genotoxicity in Salmonella typhimurium; format: toxicity, organism-based; conditions: salmonella enterica subsp. enterica serovar typhimurium
Rattus norvegicus [7] = test: Toxicity in Sprague-Dawley rat assessed as clinical pathology parameters at 100 to 500 mg/kg, po by 28-day multiple-dose toxicity study; format: organism-based; parameters: dose 100-500 mg/kg, route oral; conditions: in vivo; method in brief: as §1
Cytochrome P450 3A4 = Cytochrome P450 3A4 (Homo sapiens, UniProt P08684); test: Inhibition of CYP3A4 (unknown origin) at 10 uM; format: ADME
Cytochrome P450 3A4, sequence (P08684 whole entry): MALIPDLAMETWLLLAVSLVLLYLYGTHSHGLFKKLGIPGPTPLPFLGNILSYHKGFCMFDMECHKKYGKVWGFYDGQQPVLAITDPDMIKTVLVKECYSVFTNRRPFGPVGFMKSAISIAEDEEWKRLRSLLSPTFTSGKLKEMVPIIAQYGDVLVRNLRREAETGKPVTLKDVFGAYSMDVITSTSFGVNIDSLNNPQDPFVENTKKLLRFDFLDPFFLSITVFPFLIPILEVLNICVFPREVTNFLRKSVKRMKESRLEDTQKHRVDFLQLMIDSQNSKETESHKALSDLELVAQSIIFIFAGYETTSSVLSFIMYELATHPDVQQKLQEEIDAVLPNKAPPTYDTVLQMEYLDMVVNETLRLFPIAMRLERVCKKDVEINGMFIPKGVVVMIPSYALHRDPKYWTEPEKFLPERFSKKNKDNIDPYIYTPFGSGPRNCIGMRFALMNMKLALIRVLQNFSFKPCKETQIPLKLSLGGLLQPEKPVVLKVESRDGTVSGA

Cytochrome P450 1A2 = biological target: T2, Cytochrome P450 1A2 (Homo sapiens, UniProt P05177); test: Inhibition of CYP1A2 (unknown origin) at 10 uM; format: ADME
T2 sequence (P05177 whole entry): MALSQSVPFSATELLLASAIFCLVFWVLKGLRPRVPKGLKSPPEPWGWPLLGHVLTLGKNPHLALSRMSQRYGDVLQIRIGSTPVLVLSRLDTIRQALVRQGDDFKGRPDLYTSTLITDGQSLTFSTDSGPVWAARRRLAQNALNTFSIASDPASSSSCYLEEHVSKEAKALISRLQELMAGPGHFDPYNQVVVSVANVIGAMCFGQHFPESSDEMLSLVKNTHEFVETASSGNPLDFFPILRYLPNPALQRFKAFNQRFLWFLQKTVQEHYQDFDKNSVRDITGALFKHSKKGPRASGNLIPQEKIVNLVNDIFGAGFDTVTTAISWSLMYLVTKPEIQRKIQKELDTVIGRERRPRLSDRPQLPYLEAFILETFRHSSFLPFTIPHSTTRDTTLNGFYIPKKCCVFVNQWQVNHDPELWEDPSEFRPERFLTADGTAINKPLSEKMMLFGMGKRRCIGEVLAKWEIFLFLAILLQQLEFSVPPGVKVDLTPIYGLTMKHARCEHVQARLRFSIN

Cytochrome P450 2C9 = Cytochrome P450 2C9 (Homo sapiens, UniProt P11712); test: Inhibition of CYP2C9 (unknown origin) at 10 uM; format: ADME
Cytochrome P450 2C9, sequence (P11712 whole entry): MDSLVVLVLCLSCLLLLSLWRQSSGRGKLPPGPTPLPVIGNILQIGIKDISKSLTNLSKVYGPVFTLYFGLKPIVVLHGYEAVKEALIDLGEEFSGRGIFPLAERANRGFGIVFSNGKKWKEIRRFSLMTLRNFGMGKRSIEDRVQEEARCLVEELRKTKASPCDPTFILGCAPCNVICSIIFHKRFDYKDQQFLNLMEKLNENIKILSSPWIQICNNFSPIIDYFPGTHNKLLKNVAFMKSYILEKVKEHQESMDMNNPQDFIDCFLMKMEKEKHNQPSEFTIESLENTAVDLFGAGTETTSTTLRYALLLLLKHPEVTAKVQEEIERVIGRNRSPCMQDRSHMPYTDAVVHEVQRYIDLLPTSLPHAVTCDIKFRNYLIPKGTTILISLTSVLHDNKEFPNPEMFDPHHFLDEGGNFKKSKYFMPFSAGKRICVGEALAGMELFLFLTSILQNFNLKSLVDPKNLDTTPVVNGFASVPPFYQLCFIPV

Cytochrome P450 2D6 = Cytochrome P450 2D6 (Homo sapiens, UniProt P10635); test: Inhibition of CYP2D6 (unknown origin) at 10 uM; format: ADME
Cytochrome P450 2D6, sequence (P10635 whole entry): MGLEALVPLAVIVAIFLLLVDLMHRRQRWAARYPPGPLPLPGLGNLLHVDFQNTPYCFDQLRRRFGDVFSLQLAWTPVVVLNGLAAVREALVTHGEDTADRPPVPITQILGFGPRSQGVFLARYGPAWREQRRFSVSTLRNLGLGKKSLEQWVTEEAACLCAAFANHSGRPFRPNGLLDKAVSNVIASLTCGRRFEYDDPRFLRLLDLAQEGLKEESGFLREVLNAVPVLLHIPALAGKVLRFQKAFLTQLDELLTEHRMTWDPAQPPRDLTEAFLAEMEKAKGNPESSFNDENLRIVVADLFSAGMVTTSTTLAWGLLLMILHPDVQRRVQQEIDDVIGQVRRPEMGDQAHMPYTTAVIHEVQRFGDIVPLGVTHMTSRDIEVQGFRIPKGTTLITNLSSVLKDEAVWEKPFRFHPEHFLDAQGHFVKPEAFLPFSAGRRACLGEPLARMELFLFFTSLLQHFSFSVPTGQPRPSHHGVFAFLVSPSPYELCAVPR

Cynomolgus monkey [8] = test: Toxicity in cynomolgus monkey assessed as QTc interval prolongation at 1 mg/kg/day, po by 28-day multiple-dose toxicity study relative to control; format: organism-based, Macaca fascicularis; parameters: route oral; conditions: in vivo
Method in brief: (§2)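 Cynomolgus monkeys were dosed po at 1, 10 and 100 mg kg−1 day−1 for 28 days. Plasma ALT and AST were measured and QTc intervals were recorded, with eight monkeys in the 100 mg/kg group.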

Cynomolgus monkey [9] = test: Toxicity in cynomolgus monkey assessed as QTc interval prolongation at 10 mg/kg/day, po by 28-day multiple-dose toxicity study relative to control; format: organism-based, Macaca fascicularis; parameters: route oral; conditions: in vivo; method in brief: as §2

`CNc1ncnc2c1N=C(c1ccc(Br)cc1)CO2` gave an IC50 [1] greater than 10 µM.
In the case of `Nc1cccc2c1N=C(c1ccc(Br)cc1)CO2`, the IC50 [1] is reported as greater than 10 µM.
In the case of `CC1(C)Oc2ncnc(N)c2C=C1c1ccc2c(c1)CC[C@]21CC[C@@H](CC(=O)O)CC1`, the clearance [2] is reported as 21.7 mL/min/kg.
In the case of `CC1(C)Oc2nc(C(F)(F)F)nc(N)c2N=C1c1ccc([C@H]2CC[C@H](CC(=O)O)CC2)cc1`, the clearance [2] is reported as 1.33 mL/min/kg.
For `CC1(C)Oc2nc(O)nc(N)c2N=C1c1ccc([C@H]2CC[C@H](CC(=O)O)CC2)cc1`, the Activity (Rattus norvegicus [3]) was “Toxic” and the Activity (Rattus norvegicus [4]) was “Toxic”.
With `Nc1nc(N)c2c(n1)OCC(c1ccc(Br)cc1)=N2` the IC50 [1] was greater than 10 µM.
For `Cc1nc(N)c2c(n1)OC(C)(C)C(c1ccc([C@H]3CC[C@H](CC(=O)O)CC3)cc1)=N2`, the Activity [5] was “Toxic”, the Activity (Rattus norvegicus [6]) was “Toxic” and the Activity (Salmonella typhimurium) was “Non-toxic”. The Activity (Rattus norvegicus [7]) was “Non-toxic”, the “inhibition (INH)” value (Cytochrome P450 3A4) was “Not Active” and the “inhibition (INH)” value (Cytochrome P450 1A2) was “Not Active”. For the same molecule, the “inhibition (INH)” value (Cytochrome P450 2C9) was “Not Active”, the clearance [2] was 3.5 mL/min/kg and the “inhibition (INH)” value (Cytochrome P450 2D6) was “Not Active”. The Activity (Cynomolgus monkey [8]) was “Non-toxic” and the Activity (Cynomolgus monkey [9]) was “Non-toxic”.
For `CC1(C)Oc2ncnc(N)c2C=C1c1ccc([C@H]2CC[C@H](CC(=O)O)CC2)cc1`, the clearance [2] was 23.3 mL/min/kg.
Molecule `Nc1nc(O)nc2c1N=C(c1ccc(Br)cc1)CO2` has an IC50 [1] greater than 10 µM.
For `CN(C)c1ncnc2c1N=C(c1ccc(Br)cc1)CO2`, the IC50 [1] was greater than 10 µM.
Work on `CN(C)c1nc(N)c2c(n1)OCC(c1ccc(Br)cc1)=N2` yielded an IC50 [1] greater than 10 µM.
